What was measured:
[1] = system: K562; assay: Antiproliferative activity against human K562 cells at 10 uM after 48 hrs by trypan blue assay; assay type: functional; conditions: K562, 48 h, read-out: GI
[2] = system: UACC-257; assay: Growth inhibition of human UACC257 cells after 48 hrs by SRB assay; assay type: functional; conditions: UACC-257, 48 h
Summary of the method: (§1)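 Run by the NCI Developmental Therapeutics Program: cells in RPMI 1640 with 5% FBS and 2 mM L-glutamine, plated at 5000–40,000 cells/well and grown 24 h before dosing. Drug (DMSO stock) given at five concentrations for 48 h at 37 °C, 5% CO2. Adherent cells fixed with cold TCA, stained with 0.4% SRB and read at 515 nm. GI50, TGI and LC50 taken from the time-zero, control and treated absorbances.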

[3] = system: U-251; assay: Growth inhibition of human U251 cells after 48 hrs by SRB assay; assay type: functional; conditions: U-251, 48 h; summary of the method: as §1
[4] = system: LOX IMVI; assay: Growth inhibition of human LOXIMVI cells after 48 hrs by SRB assay; assay type: functional
Summary of the method: (§2)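 NCI DTP panel cells grown in RPMI 1640 with 5% FBS and 2 mM L-glutamine, preincubated 24 h, then given five concentrations (10-fold or ½-log dilutions from DMSO stock) for 48 h at 37 °C. Cells fixed with TCA, stained with SRB, absorbance read at 515 nm, with time-zero plates as reference.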

[5] = system: CCRF-CEM; assay: Growth inhibition of human CCRF-CEM cells after 48 hrs by SRB assay; assay type: functional; summary of the method: as §2
[6] = system: PC-3; assay: Growth inhibition of human PC3 cells after 48 hrs by SRB assay; assay type: functional; conditions: PC-3, 48 h; summary of the method: as §2
[7] = system: OVCAR-5; assay: Growth inhibition of human OVCAR5 cells after 48 hrs by SRB assay; assay type: functional; conditions: OVCAR-5, 48 h; summary of the method: as §2
[8] = system: SW-620; assay: Growth inhibition of human SW620 cells after 48 hrs by SRB assay; assay type: functional; conditions: SW-620, 48 h; summary of the method: as §1
[9] = system: SN12C; assay: Growth inhibition of human SN12C cells after 48 hrs by SRB assay; assay type: functional; summary of the method: as §1
[10] = system: HCC 2998; assay: Growth inhibition of human HCC2998 cells after 48 hrs by SRB assay; assay type: functional; conditions: HCC 2998, 48 h; summary of the method: as §2
[11] = system: OVCAR-4; assay: Growth inhibition of human OVCAR4 cells after 48 hrs by SRB assay; assay type: functional; conditions: OVCAR-4, 48 h; summary of the method: as §2
[12] = system: M14; assay: Growth inhibition of human M14 cells after 48 hrs by SRB assay; assay type: functional; conditions: M14, 48 h; summary of the method: as §2
[13] = system: SK-MEL-28; assay: Growth inhibition of human SK-MEL-28 cells after 48 hrs by SRB assay; assay type: functional; conditions: SK-MEL-28, 48 h; summary of the method: as §1
[14] = system: MCF7; assay: Growth inhibition of human MCF7 cells after 48 hrs by SRB assay; assay type: functional; conditions: MCF7, 48 h; summary of the method: as §2
[15] = Growth inhibition of human Hs 578T cells after 48 hrs by SRB assay; assay type: functional; summary of the method: as §2
[16] = system: MOLT-4; assay: Growth inhibition of human MOLT4 cells after 48 hrs by SRB assay; assay type: functional; conditions: MOLT-4, 48 h; summary of the method: as §2
[17] = system: SK-MEL-5; assay: Growth inhibition of human SK-MEL-5 cells after 48 hrs by SRB assay; assay type: functional; conditions: SK-MEL-5, 48 h; summary of the method: as §1
[18] = system: HCT-116; assay: Growth inhibition of human HCT116 cells after 48 hrs by SRB assay; assay type: functional; conditions: HCT-116, 48 h; summary of the method: as §2
[19] = system: 786-0; assay: Growth inhibition of human 786-0 cells after 48 hrs by SRB assay; assay type: functional; conditions: 786-0, 48 h; summary of the method: as §2
[20] = system: A549; assay: Growth inhibition of human A549 cells after 48 hrs by SRB assay; assay type: functional; conditions: A549, 48 h; summary of the method: as §2
[21] = system: SF-295; assay: Growth inhibition of human SF295 cells after 48 hrs by SRB assay; assay type: functional; conditions: SF-295, 48 h; summary of the method: as §2
[22] = system: UACC-62; assay: Growth inhibition of human UACC62 cells after 48 hrs by SRB assay; assay type: functional; conditions: UACC-62, 48 h; summary of the method: as §1
[23] = system: NCI-H522; assay: Growth inhibition of human NCI-H522 cells after 48 hrs by SRB assay; assay type: functional; conditions: NCI-H522, 48 h; summary of the method: as §2
[24] = system: A498; assay: Growth inhibition of human A498 cells after 48 hrs by SRB assay; assay type: functional; conditions: A498, 48 h; summary of the method: as §2
[25] = system: CAKI-1; assay: Growth inhibition of human Caki1 cells after 48 hrs by SRB assay; assay type: functional; conditions: CAKI-1, 48 h; summary of the method: as §2
[26] = system: HT-29; assay: Growth inhibition of human HT-29 cells after 48 hrs by SRB assay; assay type: functional; conditions: HT-29, 48 h; summary of the method: as §2
[27] = system: T47D; assay: Growth inhibition of human T47D cells after 48 hrs by SRB assay; assay type: functional; summary of the method: as §1
[28] = system: SNB-75; assay: Growth inhibition of human SNB75 cells after 48 hrs by SRB assay; assay type: functional; conditions: SNB-75, 48 h; summary of the method: as §1
[29] = system: HOP-62; assay: Growth inhibition of human HOP62 cells after 48 hrs by SRB assay; assay type: functional; conditions: HOP-62, 48 h; summary of the method: as §2
[30] = system: SF-539; assay: Growth inhibition of human SF539 cells after 48 hrs by SRB assay; assay type: functional; conditions: SF-539, 48 h; summary of the method: as §2
[31] = system: SNB-19; assay: Growth inhibition of human SNB19 cells after 48 hrs by SRB assay; assay type: functional; conditions: SNB-19, 48 h; summary of the method: as §1
[32] = system: K562; assay: Growth inhibition of human K562 cells after 48 hrs by trypan blue assay; assay type: functional, cell-based; conditions: K562, 48 h
[33] = system: NCI-H460; assay: Growth inhibition of human NCI-H460 cells after 48 hrs by SRB assay; assay type: functional; conditions: NCI-H460, 48 h; summary of the method: as §2
[34] = system: COLO 205; assay: Growth inhibition of human COLO205 cells after 48 hrs by SRB assay; assay type: functional; conditions: COLO 205, 48 h; summary of the method: as §2
[35] = system: KM12; assay: Growth inhibition of human KM12 cells after 48 hrs by SRB assay; assay type: functional; conditions: KM12, 48 h; summary of the method: as §2
[36] = system: DU-145; assay: Growth inhibition of human DU145 cells after 48 hrs by SRB assay; assay type: functional; conditions: DU-145, 48 h; summary of the method: as §2
[37] = system: UO-31; assay: Growth inhibition of human UO31 cells after 48 hrs by SRB assay; assay type: functional; conditions: UO-31, 48 h; summary of the method: as §1
[38] = system: ACHN; assay: Growth inhibition of human ACHN cells after 48 hrs by SRB assay; assay type: functional; summary of the method: as §2
[39] = system: HOP-92; assay: Growth inhibition of human HOP92 cells after 48 hrs by SRB assay; assay type: functional; conditions: HOP-92, 48 h; summary of the method: as §2
[40] = system: HL-60; assay: Growth inhibition of human HL60 cells after 48 hrs by SRB assay; assay type: functional; conditions: HL-60, 48 h; summary of the method: as §2
[41] = system: SK-OV-3; assay: Growth inhibition of human SKOV3 cells after 48 hrs by SRB assay; assay type: functional; conditions: SK-OV-3, 48 h; summary of the method: as §1
[42] = system: HCT-15; assay: Growth inhibition of human HCT15 cells after 48 hrs by SRB assay; assay type: functional; conditions: HCT-15, 48 h; summary of the method: as §2
[43] = system: BT-549; assay: Growth inhibition of human BT549 cells after 48 hrs by SRB assay; assay type: functional; conditions: BT-549, 48 h; summary of the method: as §2
[44] = system: OVCAR-3; assay: Growth inhibition of human OVCAR3 cells after 48 hrs by SRB assay; assay type: functional; conditions: OVCAR-3, 48 h; summary of the method: as §2
[45] = system: NCI-H23; assay: Growth inhibition of human NCI-H23 cells after 48 hrs by SRB assay; assay type: functional; conditions: NCI-H23, 48 h; summary of the method: as §2
[46] = system: SK-MEL-2; assay: Growth inhibition of human SK-MEL-2 cells after 48 hrs by SRB assay; assay type: functional; conditions: SK-MEL-2, 48 h; summary of the method: as §1

NC(=O)c1cc(I)ccc1NC(=O)/C=C/c1ccccc1
inhibition of growth at 10 µM [1]: 74.5%
GI50 [2]: 14.3 µM
GI50 [3]: 0.501 µM
GI50 [4]: 3.75 µM
GI50 [5]: 0.341 µM
GI50 [6]: 0.628 µM
GI50 [7]: 3.52 µM
GI50 [8]: 0.541 µM
GI50 [9]: 0.635 µM
GI50 [10]: 1.25 µM
GI50 [11]: 1.84 µM
GI50 [12]: 0.429 µM
GI50 [13]: 2.51 µM
GI50 [14]: 0.45 µM
GI50 [15]: 0.375 µM
GI50 [16]: 0.202 µM
GI50 [17]: 0.383 µM
GI50 [18]: 0.43 µM
GI50 [19]: 1.43 µM
GI50 [20]: 2.65 µM
GI50 [21]: 0.35 µM
GI50 [22]: 0.632 µM
GI50 [23]: 0.303 µM
GI50 [24]: 2.7 µM
GI50 [25]: 0.648 µM
GI50 [26]: 0.367 µM
GI50 [27]: 0.857 µM
GI50 [28]: 0.245 µM
GI50 [29]: 0.8 µM
GI50 [30]: 0.445 µM
GI50 [31]: 0.586 µM
IC50 [32]: 0.57 µM
GI50 [33]: 0.453 µM
GI50 [34]: 0.343 µM
GI50 [35]: 0.499 µM
GI50 [36]: 0.477 µM
GI50 [37]: 3.53 µM
GI50 [38]: 3.7 µM
GI50 [39]: 21.2 µM
GI50 [40]: 0.0542 µM
GI50 [41]: 0.744 µM
GI50 [42]: 0.586 µM
GI50 [43]: 9.47 µM
GI50 [44]: 0.353 µM
GI50 [45]: 0.84 µM
GI50 [46]: 1.4 µM

NC(=O)c1cc(Cl)ccc1NC(=O)/C=C/c1ccccc1
inhibition of growth at 10 µM [1]: 64%
GI50 [2]: 15.1 µM
GI50 [3]: 2.14 µM
GI50 [4]: 4.33 µM
GI50 [5]: 2.96 µM
GI50 [6]: 3.15 µM
GI50 [7]: 2.74 µM
GI50 [8]: 1.99 µM
GI50 [9]: 3.96 µM
GI50 [10]: 0.487 µM
GI50 [11]: 2.77 µM
GI50 [12]: 1.71 µM
GI50 [13]: 2.88 µM
GI50 [14]: 1.74 µM
GI50 [15]: 2.04 µM
GI50 [16]: 3.95 µM
GI50 [17]: 0.373 µM
GI50 [18]: 1.98 µM
GI50 [19]: 2.32 µM
GI50 [20]: 3.77 µM
GI50 [21]: 1.4 µM
GI50 [22]: 2.52 µM
GI50 [23]: 2.08 µM
GI50 [24]: 3.61 µM
GI50 [25]: 0.263 µM
GI50 [26]: 1.94 µM
GI50 [27]: 3.36 µM
GI50 [28]: 1.84 µM
GI50 [29]: 3.15 µM
GI50 [30]: 2.05 µM
GI50 [31]: 3.18 µM
IC50 [32]: 2.5 µM
GI50 [33]: 1.76 µM
GI50 [34]: 1.68 µM
GI50 [35]: 1.69 µM
GI50 [36]: 2.16 µM
GI50 [37]: 3.57 µM
GI50 [38]: 4.75 µM
GI50 [39]: 2.87 µM
GI50 [40]: 1.42 µM
GI50 [41]: 2.3 µM
GI50 [42]: 2.13 µM
GI50 [43]: 3.19 µM
GI50 [44]: 1.3 µM
GI50 [45]: 3.37 µM
GI50 [46]: 2.75 µM

Source: ChEMBL document CHEMBL1795311, “Synthesis, antiproliferative activity, and mechanism of action of a series of 2-{[(2E)-3-phenylprop-2-enoyl]amino}benzamides” (Eur J Med Chem, 2011)
